According to ChEMBL document CHEMBL3632513, “Synthesis of donepezil-based multifunctional agents for the treatment of Alzheimer's disease” (Bioorg Med Chem Lett, 2015):
≈ marks a conversion by molar mass, not a printed value. Calls of active or inactive are those of the source. No cut-off for these calls is given here.

Columns and labels:
[1] = target: Acetylcholinesterase (Electrophorus electricus, UniProt O42275); assay: Inhibition of electric eel AChE using acetylthiocholine iodide as substrate preincubated for 15 mins by Ellman's method
Sequence of Acetylcholinesterase (O42275 whole entry): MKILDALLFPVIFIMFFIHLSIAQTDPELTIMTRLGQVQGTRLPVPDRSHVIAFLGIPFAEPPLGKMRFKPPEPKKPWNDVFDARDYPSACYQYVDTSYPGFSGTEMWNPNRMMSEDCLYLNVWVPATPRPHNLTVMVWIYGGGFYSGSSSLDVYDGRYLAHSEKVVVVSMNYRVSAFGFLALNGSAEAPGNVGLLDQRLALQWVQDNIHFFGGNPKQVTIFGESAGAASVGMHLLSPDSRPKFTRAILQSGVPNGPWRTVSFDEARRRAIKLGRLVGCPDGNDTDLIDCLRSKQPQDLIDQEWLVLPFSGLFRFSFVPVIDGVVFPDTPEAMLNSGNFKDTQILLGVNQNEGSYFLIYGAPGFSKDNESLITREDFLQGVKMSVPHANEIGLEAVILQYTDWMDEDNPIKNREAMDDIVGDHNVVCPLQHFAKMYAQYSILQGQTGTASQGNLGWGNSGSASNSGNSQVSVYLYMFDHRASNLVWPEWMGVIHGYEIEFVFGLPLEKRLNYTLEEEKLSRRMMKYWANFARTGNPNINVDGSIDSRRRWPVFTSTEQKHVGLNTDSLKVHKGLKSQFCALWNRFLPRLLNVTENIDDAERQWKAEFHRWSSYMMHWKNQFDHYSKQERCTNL

[2] = Lipophilicity, log P of the compound by […]; assay type: physicochemical; details: octanol/water
[3] = Selectivity ratio of IC50 for equine BuChE to IC50 for electric eel AChE
Summary of the method: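 Both IC50 values come from Ellman's method, using AChE from electric eel and BuChE from equine serum. Selectivity for AChE is calculated as IC50(BuChE)/IC50(AChE).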

[4] = target: Cholinesterase (Equus caballus, UniProt P81908); assay: Inhibition of equine serum BuChE using butyrylthiocholine iodide as substrate preincubated for 15 mins by Ellman's method
Sequence of Cholinesterase (P81908 whole entry): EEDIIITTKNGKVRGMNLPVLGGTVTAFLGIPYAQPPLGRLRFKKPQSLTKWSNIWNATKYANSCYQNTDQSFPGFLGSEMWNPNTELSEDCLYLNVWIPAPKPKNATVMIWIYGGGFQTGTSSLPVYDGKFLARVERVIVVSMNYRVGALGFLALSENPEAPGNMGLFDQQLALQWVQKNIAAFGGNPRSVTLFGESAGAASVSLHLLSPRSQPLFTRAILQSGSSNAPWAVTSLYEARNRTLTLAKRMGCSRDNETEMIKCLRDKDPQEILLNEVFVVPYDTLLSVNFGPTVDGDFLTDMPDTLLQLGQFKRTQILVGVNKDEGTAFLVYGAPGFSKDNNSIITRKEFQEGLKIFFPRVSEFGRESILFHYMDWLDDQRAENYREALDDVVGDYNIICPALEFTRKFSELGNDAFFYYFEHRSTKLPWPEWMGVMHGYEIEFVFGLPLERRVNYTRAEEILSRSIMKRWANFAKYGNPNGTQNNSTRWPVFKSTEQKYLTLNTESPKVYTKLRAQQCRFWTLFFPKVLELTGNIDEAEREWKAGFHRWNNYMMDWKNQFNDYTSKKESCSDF

[5] = Antioxidant activity assessed as DPPH scavenging activity at 10 to 60 ug/ml after 30 mins
[6] = target: Amyloid-beta precursor protein (Homo sapiens) (UniProt P05067); assay: Inhibition of self-induced amyloid beta (1-42) aggregation (unknown origin) at 25 uM after 48 hrs by thioflavin T fluorescence method
Sequence of Amyloid-beta precursor protein (Homo sapiens) (P05067 whole entry): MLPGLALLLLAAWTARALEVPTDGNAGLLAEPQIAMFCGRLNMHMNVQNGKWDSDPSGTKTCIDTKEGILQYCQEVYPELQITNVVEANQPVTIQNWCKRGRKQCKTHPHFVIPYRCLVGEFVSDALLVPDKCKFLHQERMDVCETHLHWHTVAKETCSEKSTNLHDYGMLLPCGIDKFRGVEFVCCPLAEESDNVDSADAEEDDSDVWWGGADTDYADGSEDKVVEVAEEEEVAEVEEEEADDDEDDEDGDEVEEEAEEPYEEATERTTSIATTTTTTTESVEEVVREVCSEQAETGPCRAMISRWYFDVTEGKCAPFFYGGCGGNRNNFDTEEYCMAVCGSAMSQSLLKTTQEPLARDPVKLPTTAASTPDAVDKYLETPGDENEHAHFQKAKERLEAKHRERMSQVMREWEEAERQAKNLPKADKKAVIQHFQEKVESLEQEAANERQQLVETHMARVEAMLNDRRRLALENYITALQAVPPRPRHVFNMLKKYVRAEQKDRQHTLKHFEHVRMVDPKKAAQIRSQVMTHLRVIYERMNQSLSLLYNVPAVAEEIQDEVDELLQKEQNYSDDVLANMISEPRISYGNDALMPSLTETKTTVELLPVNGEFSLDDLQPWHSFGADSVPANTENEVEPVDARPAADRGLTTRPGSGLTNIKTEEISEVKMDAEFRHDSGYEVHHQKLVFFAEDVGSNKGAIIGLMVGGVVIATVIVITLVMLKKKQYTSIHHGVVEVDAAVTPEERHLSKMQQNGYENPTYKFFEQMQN
Summary of the method: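 Thioflavin T fluorometric assay of self-induced Aβ1–42 aggregation, with test compounds and the curcumin reference each at 25. Results are reported as percent inhibition of aggregation.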

[7] = target: Acetylcholinesterase (Electrophorus electricus) (UniProt O42275); assay: Mixed-type of inhibition in electric eel AChE at 0.5 to 2 uM by Lineweaver-Burk plot method
Sequence of Acetylcholinesterase (Electrophorus electricus) (O42275 24-633 limits assumed): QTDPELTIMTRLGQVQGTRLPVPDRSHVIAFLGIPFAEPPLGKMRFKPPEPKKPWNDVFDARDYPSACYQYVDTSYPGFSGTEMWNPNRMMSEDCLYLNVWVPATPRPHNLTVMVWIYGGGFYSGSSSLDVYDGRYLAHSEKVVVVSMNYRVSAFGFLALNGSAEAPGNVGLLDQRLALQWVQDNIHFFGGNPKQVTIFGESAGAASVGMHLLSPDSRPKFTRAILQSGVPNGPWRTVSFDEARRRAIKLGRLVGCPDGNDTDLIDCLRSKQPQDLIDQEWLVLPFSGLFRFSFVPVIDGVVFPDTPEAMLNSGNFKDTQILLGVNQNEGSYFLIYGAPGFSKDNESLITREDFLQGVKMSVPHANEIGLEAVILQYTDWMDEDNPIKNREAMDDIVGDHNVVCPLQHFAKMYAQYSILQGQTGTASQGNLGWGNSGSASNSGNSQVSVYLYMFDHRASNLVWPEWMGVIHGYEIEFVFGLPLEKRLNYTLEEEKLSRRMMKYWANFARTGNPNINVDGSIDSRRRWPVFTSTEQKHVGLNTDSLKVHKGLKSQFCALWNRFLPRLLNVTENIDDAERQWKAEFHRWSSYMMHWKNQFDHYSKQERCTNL

[8] = Metal chelating activity of the compound assessed as Zn2+ complex formation after 20 mins by UV-vis spectrophotometry; assay type: physicochemical
[9] = target: Cholinesterase (Equus caballus) (UniProt P81908); assay: Mixed-type of inhibition in equine BuChE at 10 to 40 uM by Lineweaver-Burk plot method
Sequence of Cholinesterase (Equus caballus) (P81908 whole entry): as the sequence (P81908 whole entry) above

[10] = target: Cholinesterase (Equus caballus) (UniProt P81908); assay: Non-competitive inhibition in equine BuChE at 10 to 40 uM by Lineweaver-Burk plot method

Structure (SMILES) | IC50 [1] | logP [2] | Ratio IC50 [3] | IC50 [4] | IC50 [5] | inhibition [6] | inhibition [7] | Activity [8] | inhibition [9] | inhibition [10]
CCOc1ccc(NC(=O)C2Cc3cc(OC)c(OC)cc3C2=O)cc1 (centres undefined) | 580 nM | 2.42 | 4.5 | 2610 nM | 48.16 µg/mL (≈ 136 µM) | 40.8% | – | – | – | –
COc1cc2c(cc1OC)C(=O)C(C(=O)Nc1ccccc1C)C2 (centres undefined) | 360 nM | 2.69 | 8.5 | 3060 nM | 43.74 µg/mL (≈ 134 µM) | 40.3% | – | – | – | –
COc1cc2c(cc1OC)C(=O)C(C(=O)Nc1ccccc1F)C2 (centres undefined) | 80 nM | 2.36 | 40.1 | 3210 nM | 75.68 µg/mL (≈ 230 µM) | 55.3% | Active | Active | – | –
COc1ccccc1NC(=O)C1Cc2cc(OC)c(OC)cc2C1=O (centres undefined) | 700 nM | 2.08 | 6.9 | 4810 nM | 45.76 µg/mL (≈ 134 µM) | 25.6% | – | – | – | –
Cc1c(C)c2c(c(C)c1O)CC[C@@](C)(CCC[C@H](C)CCC[C@H](C)CCCC(C)C)O2 [ALPHA-TOCOPHEROL] | – | – | – | – | 31.74 µg/mL (≈ 73.7 µM) | – | – | – | – | –
Cc1c(C)c2c(c(C)c1O)CCC(C)(C(=O)O)O2 (centres undefined) [TROLOX] | – | – | – | – | 20.87 µg/mL (≈ 83.4 µM) | – | – | – | – | –
COc1cc2c(cc1OC)C(=O)C(C(=O)Nc1ccccc1Cl)C2 (centres undefined) | 300 nM | 2.76 | 23.7 | 7100 nM | 65.92 µg/mL (≈ 191 µM) | 40.4% | – | – | – | –
CCc1cccc(NC(=O)C2Cc3cc(OC)c(OC)cc3C2=O)c1 (centres undefined) | 670 nM | 3.11 | 4.4 | 2980 nM | 64.11 µg/mL (≈ 189 µM) | 27.4% | – | – | – | –
COc1cc2c(cc1OC)C(=O)C(C(=O)Nc1ccccc1Br)C2 (centres undefined) | 120 nM | 3.03 | 28.3 | 3400 nM | 65.44 µg/mL (≈ 168 µM) | 52.8% | – | – | – | –
COc1cc2c(cc1OC)C(=O)C(C(=O)Nc1ccc(Cl)cc1)C2 (centres undefined) | 500 nM | 2.76 | 8.8 | 4400 nM | 56.76 µg/mL (≈ 164 µM) | 38.2% | – | – | – | –
COc1cc2c(cc1OC)C(=O)C(C(=O)Nc1cccc(Br)c1)C2 (centres undefined) | 330 nM | 3.03 | 7.4 | 2430 nM | 58.88 µg/mL (≈ 151 µM) | 31.9% | – | – | – | –
COc1cc2c(cc1OC)C(=O)C(C(=O)Nc1ccc(Br)cc1)C2 (centres undefined) | 140 nM | 3.03 | 26.1 | 3660 nM | 72.14 µg/mL (≈ 185 µM) | 47.6% | – | – | – | –
COc1cc2c(cc1OC)C(=O)C(C(=O)Nc1ccc(C)cc1)C2 (centres undefined) | 840 nM | 2.69 | 3.2 | 2500 nM | 67.82 µg/mL (≈ 208 µM) | 26.8% | – | – | – | –
CCOc1cccc(NC(=O)C2Cc3cc(OC)c(OC)cc3C2=O)c1 (centres undefined) | 780 nM | 2.42 | 5 | 3870 nM | 44.89 µg/mL (≈ 126 µM) | 28.3% | – | – | – | –
COc1ccc(NC(=O)C2Cc3cc(OC)c(OC)cc3C2=O)cc1 (centres undefined) | 530 nM | 2.08 | 5.5 | 2900 nM | 49.47 µg/mL (≈ 145 µM) | 34.5% | – | – | – | –
COc1cc2c(cc1OC)C(=O)C(C(=O)Nc1cccc(Cl)c1)C2 (centres undefined) | 470 nM | 2.76 | 4.8 | 2240 nM | 76.32 µg/mL (≈ 221 µM) | 37.4% | – | – | – | –
COc1cc2c(cc1OC)C(=O)C(C(=O)Nc1cccc(F)c1)C2 (centres undefined) | 247 nM | 2.36 | 9.1 | 2250 nM | 58.11 µg/mL (≈ 176 µM) | 38.7% | – | – | – | –
COc1cccc(NC(=O)C2Cc3cc(OC)c(OC)cc3C2=O)c1 (centres undefined) | 540 nM | 2.08 | 3.9 | 2100 nM | 38.94 µg/mL (≈ 114 µM) | 30.2% | – | Active | Active | Active
COc1cc2c(cc1OC)C(=O)C(C(=O)Nc1ccccc1)C2 (centres undefined) | 920 nM | 2.2 | 3.4 | 3150 nM | 61.28 µg/mL (≈ 197 µM) | 14.3% | – | – | – | –
CCc1ccccc1NC(=O)C1Cc2cc(OC)c(OC)cc2C1=O (centres undefined) | 860 nM | 3.11 | 7.3 | 6290 nM | 55 µg/mL (≈ 162 µM) | 21.8% | – | – | – | –
CCc1ccc(NC(=O)C2Cc3cc(OC)c(OC)cc3C2=O)cc1 (centres undefined) | 650 nM | 3.11 | 4.6 | 2960 nM | 76.15 µg/mL (≈ 224 µM) | 32.1% | – | – | – | –
COc1cc2c(cc1OC)C(=O)C(C(=O)Nc1ccc(F)cc1)C2 (centres undefined) | 110 nM | 2.36 | 24.1 | 2650 nM | 54.96 µg/mL (≈ 167 µM) | 45.4% | – | – | – | –
CCOc1ccccc1NC(=O)C1Cc2cc(OC)c(OC)cc2C1=O (centres undefined) | 770 nM | 2.42 | 8.6 | 6620 nM | 63.67 µg/mL (≈ 179 µM) | 38.1% | – | – | – | –
COc1cc2c(cc1OC)C(=O)C(C(=O)Nc1cccc(C)c1)C2 (centres undefined) | 770 nM | 2.69 | 2.9 | 2240 nM | 55.83 µg/mL (≈ 172 µM) | 19.1% | – | – | – | –
